Measurements of several laboratories.
Each line is one published result; the experiments were not run side by side.
MMP14: Matrix metalloproteinase-14 (MMP14, Homo sapiens, UniProt P50281)
Kir1 channel protein: Kir1 channel protein (Aedes aegypti, UniProt L0EQS9)
BTK: Tyrosine-protein kinase BTK (BTK, Homo sapiens, UniProt Q06187)

For `Cc1ccc(C(=O)Nc2ccc(Oc3cc4cnn(C)c4cc3-c3cn[nH]c3)c(F)c2)c(=O)n1-c1ccc(F)cc1`, the IC50 was 0.076 µM (Vascular endothelial growth factor receptor 1 (FLT1, Homo sapiens, UniProt P17948); enzyme activity, inhibitor, radiometric).
With `Cc1noc(-c2cc3cc(-c4nc(C(=O)NCC5CCOCC5)[nH]c4C)ccc3[nH]2)n1` the IC50 was greater than 20 µM (MMP14; enzyme activity, inhibitor).
With `O=[N+]([O-])c1ccc(N2CCN(S(=O)(=O)c3ccc(F)cc3)CC2)cc1NCc1cccnc1` the IC50 was 0.057 µM (Kir1 channel protein; ion current, inhibitor, patch clamp).
`CCc1cc(/C(C)=N/OCc2ccc(C3CCCCC3)c(C(F)(F)F)c2)ccc1CN1CC(C(=O)O)C1` has an IC50 of greater than 0.5 µM (Cytochrome P450 2E1 (CYP2E1, Homo sapiens, UniProt P05181); enzyme activity, inhibitor; human, liver microsomes; 20 min).
`COc1ccc2c(Oc3ccc4c(C(=O)Nc5ccccc5N)cccc4c3)ccnc2c1` has an IC50 of greater than 0.5 µM (BTK; enzyme activity, inhibitor).
`O=C(Nc1cccnc1)N1CCC(Cc2cccc(Oc3ccc(C(F)(F)F)cn3)c2)CC1` gave an IC50 of greater than 10 µM (Arylacetamide deacetylase (Homo sapiens, UniProt P22760); enzyme activity, inhibitor).
For `CC[C@H](C)[C@H](NC(C)=O)C(=O)N[C@@H](CCC(=O)O)C(=O)N[C@H](C(=O)N[C@H](C=O)CC(=O)O)[C@@H](C)O`, the IC50 was 0.086 µM (Caspase-4 (Casp4, Mus musculus, UniProt P70343); enzyme activity, inhibitor).
The IC50 of `Cn1cc(-c2cc3cc(-c4cc(C(=O)NCc5ccc(C(=O)O)cc5)nn4C)ccc3[nH]2)cn1` is reported as greater than 20 µM (MMP14; enzyme activity, inhibitor).
With `COc1ccc(F)cc1C(=O)NCc1ccc(-c2nn([C@@H](C)C(F)(F)F)c(N)c2C(N)=O)cc1` the IC50 was 0.0042 µM (BTK; phosphorylation in cells, inhibitor, western blot).
With `COc1ccc(F)cc1C(=O)NCc1ccc(-c2nn([C@@H](C)C(F)(F)F)c(N)c2C(N)=O)cc1` the IC50 was 0.0071 µM (Tyrosine-protein kinase BTK (BTK, Homo sapiens, UniProt Q06187, C481T); phosphorylation in cells, inhibitor).
For `O=S(=O)(c1ccc(Cl)cc1)N1CCN(c2ccc(C(F)(F)F)c(NCc3ccncc3)c2)CC1`, the IC50 was 4 to 9 µM (Kir1 channel protein; ion flux, inhibitor).
The IC50 of `Cc1cc(O)cc(C)c1C[C@H](NC(=O)[C@@H]1CCCN1C(=O)[C@H](CCCNC(=N)N)NC(=O)[C@H](CCCNC(=N)N)N(C)C(=O)CNC(=O)[C@@H](CO)NC(=O)CNC(=O)[C@H](Cc1cn(CCNC(=O)[C@H](Cc2ccc(O)cc2)NC(=O)[C@H](CC(C)C)NC(=O)C2OC2C(=O)O)nn1)NC(=O)CN1CCN(CC(=O)O)CCN(CC(=O)O)CCN(CC(=O)O)CC1)C(=O)N[C@H](C(=O)N[C@@H](CC(C)C)C(=O)O)C(C)(C)C` (mixture of isomers) is reported as 0.087 µM (Neurotensin receptor type 1 (NTSR1, Homo sapiens, UniProt P30989); ligand displacement, radioligand).
For `CCNC(=O)c1nc(-c2ccc3[nH]c(-c4nc(C)no4)cc3c2)c(C)[nH]1`, the IC50 was greater than 20 µM (MMP14; enzyme activity, inhibitor).
The IC50 of `O=[N+]([O-])c1ccc(N2CCN(S(=O)(=O)c3ccc(Cl)cc3)CC2)cc1NCc1ccco1` is reported as 0.84 µM (Kir1 channel protein; ion flux, inhibitor).
`O=C1Nc2ccc(I)cc2/C1=C/c1cc(Br)c(O)c(Br)c1` has an IC50 of 50 µM (Protein-glutamine gamma-glutamyltransferase (TGM2, Homo sapiens, UniProt P21980); enzyme activity, inhibitor).
The IC50 of `O=C(Oc1nsnc1N1CCOCC1)N1CCCCC1` is reported as 0.085 µM (Monoacylglycerol lipase ABHD6 (ABHD6, Homo sapiens, UniProt Q9BV23); enzyme activity, inhibitor, fluorescence; lysate).
The IC50 of `O=S(=O)(c1ccc(Cl)cc1)N1CCN(c2cccc(NCc3ccncc3)c2)CC1` is reported as 4 to 9 µM (Kir1 channel protein; ion flux, inhibitor).
With `CCC1(c2ccc(C)cc2)C(=O)N(C(=O)OC(C)C)N1C(=O)OC(C)C` (stereo not drawn) the IC50 was 4.5 µM (Prolyl endopeptidase (Mus musculus, UniProt Q9QUR6); enzyme activity, inhibitor).
